Measured values gathered from unrelated publications.
Lines come from different studies, so protocols differ.
Target: Rhodopsin kinase GRK7 (GRK7, Homo sapiens, UniProt Q8WTQ7)
One construct used (Q8WTQ7 1-553): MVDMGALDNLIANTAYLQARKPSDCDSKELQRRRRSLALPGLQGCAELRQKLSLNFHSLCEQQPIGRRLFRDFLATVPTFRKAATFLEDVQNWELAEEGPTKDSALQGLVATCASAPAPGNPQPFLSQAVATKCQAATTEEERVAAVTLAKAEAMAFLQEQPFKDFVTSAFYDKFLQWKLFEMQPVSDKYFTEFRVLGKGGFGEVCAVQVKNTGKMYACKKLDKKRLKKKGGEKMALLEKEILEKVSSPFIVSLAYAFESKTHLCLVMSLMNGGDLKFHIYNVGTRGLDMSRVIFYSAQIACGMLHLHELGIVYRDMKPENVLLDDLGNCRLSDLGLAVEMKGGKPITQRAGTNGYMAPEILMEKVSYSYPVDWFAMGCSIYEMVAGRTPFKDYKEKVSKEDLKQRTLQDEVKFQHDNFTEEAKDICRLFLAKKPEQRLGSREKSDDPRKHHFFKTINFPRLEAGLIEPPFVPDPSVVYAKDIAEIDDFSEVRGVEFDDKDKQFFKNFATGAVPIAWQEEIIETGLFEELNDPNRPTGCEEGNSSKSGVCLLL

SMILES | observed | action | technique | concentration | quantity | value
Cn1cc(-c2cccc(N3CCc4c(sc5c4CC(C)(C)C5)C3=O)c2CO)cc(Nc2ccncn2)c1=O | enzyme activity | inhibitor | – | 1 µM | inhibition | 3%
Cn1cncc1[C@@](O)(COc1ccc(C#N)cc1-c1ccc(OC(F)(F)F)cc1)c1ccc(C#N)cc1 | cell-free assay | – | competition with immobilised ligand | 1 µM | remaining binding | 81%
CC(C)(C)c1cc(C=C(C#N)C#N)cc(Br)c1O | enzyme activity | inhibitor | – | 0.5 µM | remaining activity | 107%
N#CC1(c2ccccn2)CCN(Cc2cc(C(=O)O)c(=O)n3ccccc23)CC1 | cell-free assay | – | competition with immobilised ligand | 1 µM | remaining binding | 77%
Nc1ncc(-c2nc(N3CCOCC3)nc(N3CCOCC3)n2)c(C(F)F)n1 | binding | – | competition with immobilised ligand | 10 µM | remaining binding | 67%
O=c1[nH]c2ccccc2n1C1CCN(Cc2ccc(-c3[nH]c4cc5ncnc5cc4nc3-c3ccccc3)cc2)CC1 | cell-free assay | – | – | 0.5 µM | remaining signal | 98.5%
COc1ncccc1-c1cnn2ccc(N3CCN(C(=O)OC(C)C)CC3)nc12 | binding | – | competition with immobilised ligand | 1 µM | remaining binding | 100%
Cn1cc(-c2cc(F)cc(N3CCn4c(cc5c4CCCC5)C3=O)c2CO)cc(Nc2ccc(N3CCN(C4COC4)CC3)cn2)c1=O | enzyme activity | inhibitor | – | 0.1 µM | inhibition | 2%
